The list is not random: actives were taken first. Their share in the collection is about 3.6%.
PAFAH2 FP inh: PAFAH2 (human) inhibition | Q99487 | recombinant PAFAH2, FP-rhodamine activity probe, fluorescence polarization | inhibition, % at 3.39 µM | 340,000 tested, 0.99% active | AID 492956;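 active = inhibition above the mean over all tested compounds plus 3 SD, cut at about 30% in these data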;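 also: inhibitors block probe labeling of enzyme so polarization drops; 0% = enzyme with DMSO and 100% = wells lacking PAFAH2 protein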
IMP-1 inhibitor: inhibitors of Pseudomonas aeruginosa IMP-1 metallo-beta-lactamase | purified IMP-1, nitrocefin hydrolysis, epi-absorbance fluorescence | inhibition, % at 5.6 µM | 290,000 tested, 0.45% active | AID 1556;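 active = inhibition above the mean plus 3 SD of all compounds in the same screening run, cut at about 4.5% in these data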;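 also: 0% = IMP-1 with DMSO and 100% = DMSO wells lacking enzyme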
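System: purified IMP-1; amount: IMP-1 0.2 nM before substrate addition; compound: single dose, 5.6 µM; times: 25 °C, 15 min preincubation, 25 min reaction; signal: Epi-absorbance via hydrolysed-nitrocefin quenching of white-plate fluorescence, 480/530 nm, EDTA stop; benchmarks: DMSO with and without IMP-1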
pPAFAH FP inh: inhibitors of human plasma PAF acetylhydrolase (pPAFAH); Q13093; recombinant pPAFAH, FP-rhodamine probe fluorescence polarization; inhibition, % at 3.39 µM; 330,000 tested, 1.5% active;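 active = inhibition above the mean inhibition across the screen plus 3 SD, cut at about 25% in these data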;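 also: inhibitors block binding of the rhodamine activity-based probe so polarization drops; 0% = enzyme with DMSO and 100% = wells lacking pPAFAH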
PAFAH1B3 FP inh: PAFAH1B3 (human) inhibition | 340,000 tested, 0.28% active | recombinant PAFAH1B3, FP-rhodamine probe, fluorescence polarization | Q15102 | AID 492972 | inhibition, % at 3.39 µM;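 active = inhibition above the screen-wide average of all tested compounds plus 3 SD, cut at about 25% in these data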;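 also: 0% = enzyme with DMSO only and 100% = wells lacking PAFAH1B3 protein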
Target sequence (Q15102 whole entry, looked up): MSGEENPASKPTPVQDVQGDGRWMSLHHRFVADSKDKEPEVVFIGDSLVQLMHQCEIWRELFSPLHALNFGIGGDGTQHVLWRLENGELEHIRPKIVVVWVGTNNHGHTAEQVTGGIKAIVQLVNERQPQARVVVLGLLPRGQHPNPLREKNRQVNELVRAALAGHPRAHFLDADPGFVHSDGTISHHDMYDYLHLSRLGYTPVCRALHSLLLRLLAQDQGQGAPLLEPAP
PAFAH1B2 inh: inhibitors of human PAFAH1B2; P68402; 340,000 tested, 1.2% active; inhibition, % at 3.39 µM; recombinant PAFAH1B2, FP-rhodamine activity probe, fluorescence polarization; AID 492953;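 active = inhibition above the mean of all tested compounds plus 3 SD, cut at about 24% in these data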;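 also: 0% = enzyme with DMSO and 100% = wells lacking PAFAH1B2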
Target sequence (P68402 whole entry, looked up): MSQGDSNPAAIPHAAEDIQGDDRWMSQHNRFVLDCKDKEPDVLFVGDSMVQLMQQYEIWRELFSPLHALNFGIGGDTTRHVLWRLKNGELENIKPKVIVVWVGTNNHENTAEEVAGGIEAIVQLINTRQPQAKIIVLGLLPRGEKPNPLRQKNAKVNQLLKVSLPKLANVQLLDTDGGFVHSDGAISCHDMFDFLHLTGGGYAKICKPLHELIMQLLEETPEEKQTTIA
VIM-2 inh: inhibitors of Pseudomonas aeruginosa VIM-2 metallo-beta-lactamase; purified VIM-2, nitrocefin hydrolysis, epi-absorbance fluorescence; 290,000 tested, 0.89% active; inhibition, % at 5.6 µM;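 active = inhibition above the mean of all tested compounds plus 3 SD, cutoff set per screening run, cut at about 7.5% in these data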;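 also: red hydrolysis product quenches plate fluorescence so inhibitors raise well fluorescence; 0% = enzyme with DMSO and 100% = DMSO without enzyme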
Starred values were filed as active, the others as inactive; . = not tested or not shown.

SMILES | PAFAH2 FP inh | IMP-1 inhibitor | pPAFAH FP inh | PAFAH1B3 FP inh | PAFAH1B2 inh | VIM-2 inh
COc1ccc(Cl)cc1C(=O)NCCCn1ccnc1 | -2 | 3 | -8 | 5 | -3 | 6
CC1CCN(c2ccc3c(c2)S(=O)(=O)c2cccc(C(=O)NC[C@@H]4CCCO4)c2C3=O)CC1 | -10 | . | 16 | -1 | 0 | .
C[C@@H]1CN(c2c(F)c(N)c3c(=O)c(C(=O)O)cn(C4CC4)c3c2F)C[C@H](C)N1 | . | -1 | . | . | . | 8.4*
Nc1ccc(CSc2ccccc2)cc1 | 9 | . | . | 7 | 32* | .
COc1ccccc1NC(=O)c1c([N+](=O)[O-])c(C(C)(C)C)nn1C | 5 | -2 | 31* | -3 | 1 | 0
Cc1cc2c(cc1S(=O)(=O)NCCc1ccccc1)NC(=O)CO2 | 7 | . | 6 | 8 | 29* | .
Cc1cc(C)c2c(c1)[C@@H]1C=CC[C@@H]1[C@H](c1ccc(S(=O)(=O)N3CCOCC3)cc1)N2 | -4 | 8.1* | -3 | 2 | 2 | -1
CC(C)(C)c1nnc(NC(=O)c2cccs2)s1 | 0 | -6 | 5 | 4 | -3 | -2
O=C1CC2CCCN2C=C1I (configuration not stated) | 0 | . | 1 | 9 | 1 | .
COc1cc(-c2ccc(Nc3ccccc3C(=O)O)c(OC)c2)ccc1Nc1ccccc1C(=O)O | 54* | -3 | . | 29* | 12 | 0
O=[N+]([O-])c1cc(C=Nc2cccc3c(O)cccc23)ccc1Cl | . | 0 | 25* | . | . | 3
CCn1c(=NC(=O)CN2C(=O)CCC2=O)sc2c(OC)ccc(OC)c21 | 6 | 4.6* | -1 | 6 | 3 | 0
COc1ccc(C(C)=O)cc1CC(=O)NCCCn1ccnc1 | -1 | 4.8* | 0 | 6 | 1 | -2
CC(C)CCn1c(=O)c2sccc2n2c(CCCC(=O)N3CCN(c4ccccn4)CC3)nnc12 | 1 | -2 | 0 | 5 | -1 | 8.6*
Cc1noc(C)c1COc1ccccc1C(=O)NC(C)CCc1ccccc1 (configuration not stated) | -5 | . | . | 0 | 2 | .
CC(=O)Nc1ccc(C(=O)OCc2ccc(Br)cc2)cc1 | 34* | -2 | 0 | 1 | 26* | 0
O=C(/C=C/c1ccccc1[N+](=O)[O-])OCC(=O)c1ccccc1 | 29 | -3 | 25* | 1 | 4 | -4
O=C(C1CCC1)N1CCN(S(=O)(=O)c2ccc(Br)cc2Cl)CC1 | 14 | . | 1 | 4 | 4 | .
CN1CCN(C(=O)CCN2C(=O)/C(=C/c3cccc(Br)c3)SC2=S)CC1 | 3 | 5.5* | -31 | 7 | 6 | 1
O=c1[nH]cnc2c1c(-c1ccccc1)cn2-c1ccccc1 | 5 | -3 | 20 | 9 | -1 | 1
CCC(NC(C)C)C(O)c1ccc(O)c(O)c1 (configuration not stated) | 1 | -1 | 6 | 7 | 4 | 1
Cc1onc(-c2ccccc2)c1-c1nnc(CN2CCN(S(=O)(=O)c3ccccc3F)CC2)o1 | 4 | . | -4 | 2 | 5 | .
O=C(Cc1ccc(Br)cc1)c1ccc(O)cc1O | -3 | -3 | 4 | 4 | 82* | -2
CCOC(=O)c1c(NC(=O)CSc2ncn[nH]2)sc(C(=O)NC)c1C | -3 | -1 | -5 | 4 | -5 | 10.0*
COC(=O)/C(C#N)=C/c1c[nH]c2ccccc12 | 3 | -3 | 5 | 4 | -6 | -2
SMILES | PAFAH2 FP inh | IMP-1 inhibitor | pPAFAH FP inh | PAFAH1B3 FP inh | PAFAH1B2 inh | VIM-2 inh
OCC[C@H]1C[C@H](O)[C@@H](O)[C@]2(OCCc3ccccc32)O1 | 7 | . | 26* | 7 | 0 | .
COC(=O)CNC(=O)COC(=O)/C=C/c1ccccc1[N+](=O)[O-] | 5 | -1 | 5 | 17 | 6 | 1
CC(C)COc1cccc(C(=O)N(CC(=O)Nc2ccccc2C(F)(F)F)Cc2ccco2)c1 | 4 | . | 4 | 5 | 3 | .
COc1cccc(Nc2ccccc2C(=O)O)c1 | 8 | -4 | -1 | 3 | 2 | -2
Cc1c(OC(C)C(=O)N2C[C@H]3C[C@@H](C2)c2cccc(=O)n2C3)ccc2c3c(c(=O)oc12)CCCC3 (some centres not stated) | 0 | -2 | 1 | 5 | 4 | 3
COc1cc(/C=C(\C#N)C(=O)c2c[nH]c3ccccc23)cc(OC)c1O | -41 | 4.8* | 1 | -27 | -15 | -3
COc1ccc(/C=N/n2c(COc3ccccc3)n[nH]c2=S)cc1OC | 5 | -4 | 4 | 9 | 9 | -5
Cc1ccc(NC(=O)COC(=O)CCc2c(C)nc3ncnn3c2C)cc1 | 11 | . | -3 | 3 | -1 | .
COc1ccc(CN2C(=O)C(Cc3ccccc3)Nc3ncnc(N4CCc5ccccc5C4)c32)cc1 (configuration not stated) | . | . | -1 | . | . | .
O=C(CCCN1C(=O)/C(=C/c2cccc(Br)c2)SC1=S)N1CCOCC1 | 11 | -3 | 4 | 8 | 13 | -2
Cc1ccc(C(=O)NCC(=O)NCC(c2cccs2)N(C)C)cc1C (configuration not stated) | 9 | . | 0 | 1 | 5 | .
Cc1ccc(N2CC(C)Cn3c2nc2c3c(=O)[nH]c(=O)n2C)cc1 (configuration not stated) | -1 | 0 | . | 12 | 7 | 5
CC1CC(C)(C)CC2(C1)NC(=O)N(CC(=O)N1CCN(S(=O)(=O)c3ccc(F)c(F)c3F)CC1)C2=O (configuration not stated) | -8 | . | . | 1 | 8 | .
CN1CCN(C(=O)CCCN2C(=O)/C(=C/c3cccc(Br)c3)SC2=S)CC1 | 1 | 2 | . | -1 | 7 | 12*
COC(=O)CSc1nnc2cc(C)c3ccccc3n12 | 0 | 2 | 2 | -1 | 3 | 10*
O=C(CSCc1ccccc1Cl)NNC(=S)Nc1ccccc1 | 8 | -2 | 29* | -5 | 8 | 0
O=C(Nc1ccccc1OCc1ccccc1)c1ccccc1Br | 5 | 0 | 0 | 9 | 6 | 0
CCCCCCC(=O)NN1CCN(C)CC1 | 0 | 8.0* | -1 | 0 | -3 | -4
Cc1cc(F)ccc1NC(=O)c1ccc(NS(=O)(=O)c2cc(C(C)(C)C)ccc2C)cc1 | -23 | 3 | 25* | -34 | -10 | 0
Cc1ccc(S(=O)(=O)N2CCOCC(=O)NCCOCCNC(=O)COCC2)cc1 | 1 | -2 | . | 9 | 2 | 0
CCC(C(=O)c1ccc2ncccc2c1)c1ccccc1 (configuration not stated) | 10 | -4 | 2 | 10 | 25* | -4
CN1CCN(C(=O)CCN2C(=O)/C(=C\c3ccc(F)cc3)SC2=S)CC1 | 6 | . | -11 | 8 | 5 | .
COCc1ccc(-c2c(-c3cc(OC)cc(OC)c3)oc(=O)c3cc(OC)c(OC)cc23)cc1 | 4 | . | -2 | -3 | -9 | .

Screening data from PubChem BioAssay.
